Assay results taken from article PMC3466390 (Biomaterials, 2012).
“Also recorded” adds a separate entry of the source.

How the values were obtained:
E. coli (ATCC 25922) = experiment: Antibacterial assay on hydrogel surfaces; type: cell-based, Escherichia coli; conditions: 0.5, 1, 1.5 and 2 wt% hydrogels, 10^5 CFU/dm^2, 24 h, 37°C, n=3
Outline: (§1)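 Gels (0.5–2 wt%) formed in wells by mixing peptide stocks in sterile water 1:1 with BTP buffer (100 mM, 300 mM NaCl, pH 7.4). They were held 3 h at 37°C, then equilibrated overnight under BTP (50 mM, 150 mM NaCl, pH 7.4), and the buffer was removed. Bacteria were grown overnight on blood agar, applied at 10^4 CFU/mL in TSB, and incubated 24 h at 37°C, with bare plastic as control. After a TSB wash, OD625 of the overlying solution was corrected for dilution and scattering. % non-viable = [1 − OD surface/OD control]×100; triplicate.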

S. aureus (ATCC 25923) = experiment: Antibacterial assay on hydrogel surfaces; type: cell-based, Staphylococcus aureus; conditions: 0.5, 1, 1.5 and 2 wt% hydrogels, 10^5 CFU/dm^2, 24 h, 37°C, n=3
Outline: as §1

[1] = system: human red blood cells (hRBCs); type: cell-based
[2] = CD spectroscopy of folding and self-assembly; type: physicochemical
Outline: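 Peptides were measured at 1 wt% in chilled water, or as chilled 2 wt% aqueous stock mixed 1:1 with BTP stock (100 mM, 300 mM NaCl, pH 7.4) and left to gel in the cell. Scans ran 200–260 nm at 37°C in a 0.1 mm quartz cell. Mean residue ellipticity was [θ] = (θobs/10lc)/r.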

[3] = Oscillatory rheology of hydrogels; type: physicochemical; conditions: 1 wt% gel, 0.2% strain
Outline: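 A 2 wt% peptide solution in chilled water was mixed with an equal volume of BTP (100 mM, 300 mM NaCl, pH 7.4). It was loaded on a 25 mm parallel plate at 5°C with a 0.5 mm gap, then ramped to 37°C over 100 s. G′ and G″ were followed by a 1 h time sweep at 6 rad/s and 0.2% strain. For recovery, 1000% strain was applied for 30 s at 6 rad/s, followed by a second 1 h sweep.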

[4] = system: P. aeruginosa (ATCC 27853); experiment: Antibacterial assay on hydrogel surfaces; type: cell-based, Pseudomonas aeruginosa; conditions: 10^5 CFU/dm^2, 24 h, 37°C, n=3
Outline: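 Peptide stocks in sterile water were mixed 1:1 with BTP (100 mM, 300 mM NaCl, pH 7.4) to gel, held 3 h at 37°C, then equilibrated overnight under BTP (50 mM, 150 mM NaCl, pH 7.4), which was then removed. Blood-agar-grown bacteria (18-20 h) at 10⁴ CFU/mL in TSB were applied to the gel surface for 24 h at 37°C. OD625 was compared with bare polystyrene: % non-viable = [1 − OD surface/OD control]×100.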

E. coli [5] = experiment: Antibacterial assay in the presence of Ca2+; type: cell-based, Escherichia coli; conditions: 1 wt% hydrogel, 0, 0.1, 1, 10 and 20 mM Ca2+, 37°C, CFU count, n=3
E. coli [6] = experiment: Atomic force microscopy imaging of bacteria on gel; type: cell-based, Escherichia coli; conditions: 2 wt% hydrogel, 2 h incubation, 37°C
S. aureus = experiment: Antibacterial assay in the presence of Ca2+; type: cell-based, Staphylococcus aureus; conditions: 1 wt% hydrogel, 0, 0.1, 1, 10 and 20 mM Ca2+, 37°C, CFU count, n=3
P. aeruginosa = type: cell-based

Row | Substance | antibacterial activity of hydrogel surface against E. coli, in words (E. coli (ATCC 25922)) | antibacterial activity of hydrogel surface against S. aureus, in words (S. aureus (ATCC 25923)) | hemolytic activity [1] | hemolytic activity as a function of wt% [1] | folding/assembly state by CD ([2]; 1 wt% peptide in BTP buffer with NaCl, pH 7.4, 37°C) | folding/assembly state by CD ([2]; 1 wt% peptide in water, 37°C) | storage modulus (G') ([3]; 50 mM BTP, 150 mM NaCl, pH 7.4, 37°C, after 1 h, 6 rad/s) | recovery of initial mechanical rigidity after shear-thinning ([3]; 37°C, 1000% strain for 30 s, then 1 h at 6 rad/s) | antibacterial activity of hydrogel surface against P. aeruginosa, in words ([4]; 0.5 wt% hydrogel) | antibacterial activity of hydrogel surface against P. aeruginosa, in words ([4]; 1.5 wt% hydrogel) | antibacterial activity of hydrogel surface against P. aeruginosa, in words ([4]; 2 wt% hydrogel) | antibacterial activity (percent non-viable bacteria) in the presence of Ca2+ (E. coli [5]) | morphology of E. coli on gel surface by AFM (E. coli [6]) | antibacterial activity (percent non-viable bacteria) in the presence of Ca2+ (S. aureus) | live-dead result at the gel surface (cytostatic or cytotoxic) (P. aeruginosa) | live-dead result at the gel surface, short incubation, compared with 24 h (P. aeruginosa; 2 wt% hydrogel, 2 h incubation)
1 | VRVRVRVRV^DPPTRVRVRVRV-NH2 [PEP8R] | capable of inhibiting both E. coli and S. aureus proliferation, irrespective of the peptide weight percentage used | capable of inhibiting both E. coli and S. aureus proliferation, irrespective of the peptide weight percentage used | about 25% | decreases in a concentration dependent manner | folded and assembled into β-sheet structures | unfolded peptide |  |  |  |  |  |  |  |  |  | 
2 | VKVRVRVRV^DPPTRVRVRVKV [PEP6R] | inhibit E. coli and S. aureus proliferation at all weight percentages; also recorded: quantitatively kills E. coli at all weight percents tested | inhibit E. coli and S. aureus proliferation at all weight percentages | low hemolytic activity |  |  |  | increase in mechanical rigidty | about 90% | only marginally active | extremely potent | extremely potent | progressively attenuated with increasing concentrations of Ca^2+ | membrane surface has collapsed and appears highly punctated | progressively attenuated with increasing concentrations of Ca^2+ | cytotoxic | identical
